Laboratory results published in ChEMBL document CHEMBL1811814, “Synthesis and evaluation of indole, pyrazole, chromone and pyrimidine based conjugates for tumor growth inhibitory activities--development of highly efficacious cytotoxic agents” (Eur J Med Chem, 2010).

Experiments:
Assay type in all cases: functional
NCI/ADR-RES [1] = assay: Growth inhibition of human NCI/ADR-RES cells assessed tumor cell growth at 10^-5 M; parameters: scale not given: the % may be the effect or the level left
Procedure, shortened: (§1)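 NCI 60-human-tumor-cell-line panel screen. Each compound was tested at a single concentration of 10^-5 M, and percent growth of tumor cells was recorded for each cell line. Growth inhibition was expressed from these percent-growth values.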

SN12C [2] = assay: Growth inhibition of human SN12C cells
NCI-H460 = assay: Growth inhibition of human NCI-H460 cells assessed tumor cell growth at 10^-5 M; parameters: scale not given: the % may be the effect or the level left; procedure, shortened: as §1
U-251 = assay: Growth inhibition of human U251 cells
COLO 205 = assay: Growth inhibition of human COLO205 cells assessed tumor cell growth at 10^-5 M; parameters: scale not given: the % may be the effect or the level left; procedure, shortened: as §1
T47D = assay: Growth inhibition of human T47D cells assessed tumor cell growth at 10^-5 M; parameters: scale not given: the % may be the effect or the level left
Procedure, shortened: (§2)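 Single-dose screen at 10^-5 M across the 60 human tumor cell line panel, run to NCI standards. The value is the percent growth of each cell line in the presence of compound. Compounds active at this dose moved on to five-concentration testing (10^-4 to 10^-8 M).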

M14 [3] = assay: Growth inhibition of human M14 cells
786-0 = assay: Growth inhibition of human 786-0 cells assessed tumor cell growth at 10^-5 M; parameters: scale not given: the % may be the effect or the level left; procedure, shortened: as §1
A549 = assay: Growth inhibition of human A549 cells assessed tumor cell growth at 10^-5 M; parameters: scale not given: the % may be the effect or the level left; procedure, shortened: as §1
HCC 2998 = assay: Growth inhibition of human HCC2998 cells
SW-620 = assay: Growth inhibition of human SW620 cells assessed tumor cell growth at 10^-5 M; parameters: scale not given: the % may be the effect or the level left; procedure, shortened: as §2
NCI-H522 = assay: Growth inhibition of human NCI-H522 cells assessed tumor cell growth at 10^-5 M; parameters: scale not given: the % may be the effect or the level left; procedure, shortened: as §1
UO-31 = assay: Growth inhibition of human UO31 cells assessed tumor cell growth at 10^-5 M; parameters: scale not given: the % may be the effect or the level left; procedure, shortened: as §2
KM12 = assay: Growth inhibition of human KM12 cells
MDA-MB-231 = assay: Growth inhibition of human MDA-MB-231 cells assessed tumor cell growth at 10^-5 M; parameters: scale not given: the % may be the effect or the level left; procedure, shortened: as §1
EKVX [4] = assay: Growth inhibition of human EKVX cells assessed tumor cell growth at 10^-5 M; parameters: scale not given: the % may be the effect or the level left; procedure, shortened: as §1
ACHN [5] = assay: Growth inhibition of human ACHN cells assessed tumor cell growth at 10^-5 M; parameters: scale not given: the % may be the effect or the level left; procedure, shortened: as §1
UACC-62 = assay: Growth inhibition of human UACC62 cells assessed tumor cell growth at 10^-5 M; parameters: scale not given: the % may be the effect or the level left; procedure, shortened: as §2
LOX IMVI = assay: Growth inhibition of human LOXIMVI cells
OVCAR-3 = assay: Growth inhibition of human OVCAR3 cells assessed tumor cell growth at 10^-5 M; parameters: scale not given: the % may be the effect or the level left; procedure, shortened: as §1
NCI-H23 = assay: Growth inhibition of human NCI-H23 cells assessed tumor cell growth at 10^-5 M; parameters: scale not given: the % may be the effect or the level left; procedure, shortened: as §1
OVCAR-8 [6] = assay: Growth inhibition of human OVCAR8 cells assessed tumor cell growth at 10^-5 M; parameters: scale not given: the % may be the effect or the level left; procedure, shortened: as §1
SN12C [7] = assay: Growth inhibition of human SN12C cells assessed tumor cell growth at 10^-5 M; parameters: scale not given: the % may be the effect or the level left; procedure, shortened: as §1
SF-295 = assay: Growth inhibition of human SF295 cells
ACHN [8] = assay: Growth inhibition of human ACHN cells
SK-MEL-2 = assay: Growth inhibition of human SK-MEL-2 cells assessed tumor cell growth at 10^-5 M; parameters: scale not given: the % may be the effect or the level left; procedure, shortened: as §1
SK-OV-3 = assay: Growth inhibition of human SKOV3 cells
TK-10 = assay: Growth inhibition of human TK10 cells
PC-3 = assay: Growth inhibition of human PC3 cells
[9] = Growth inhibition of human Hs 578T cells assessed tumor cell growth at 10^-5 M; parameters: scale not given: the % may be the effect or the level left; procedure, shortened: as §1
MDA-MB-468 = assay: Growth inhibition of human MDA-MB-468 cells
SR = assay: Growth inhibition of human SR cells
NCI-H322M [10] = assay: Growth inhibition of human NCI-H322M cells
HCT-116 [11] = assay: Growth inhibition of human HCT116 cells
NCI/ADR-RES [12] = assay: Growth inhibition of human NCI/ADR-RES cells
SK-MEL-5 [13] = assay: Growth inhibition of human SK-MEL-5 cells assessed tumor cell growth at 10^-5 M; parameters: scale not given: the % may be the effect or the level left; procedure, shortened: as §1
EKVX [14] = assay: Growth inhibition of human EKVX cells
CCRF-CEM = assay: Growth inhibition of human CCRF-CEM cells
OVCAR-4 = assay: Growth inhibition of human OVCAR4 cells assessed tumor cell growth at 10^-5 M; parameters: scale not given: the % may be the effect or the level left; procedure, shortened: as §1
NCI-H322M [15] = assay: Growth inhibition of human NCI-H322M cells assessed tumor cell growth at 10^-5 M; parameters: scale not given: the % may be the effect or the level left; procedure, shortened: as §1
NCI-H226 = assay: Growth inhibition of human NCI-H226 cells assessed tumor cell growth at 10^-5 M; parameters: scale not given: the % may be the effect or the level left; procedure, shortened: as §1
HCT-116 [16] = assay: Growth inhibition of human HCT116 cells assessed tumor cell growth at 10^-5 M; parameters: scale not given: the % may be the effect or the level left; procedure, shortened: as §1
M14 [17] = assay: Growth inhibition of human M14 cells assessed tumor cell growth at 10^-5 M; parameters: scale not given: the % may be the effect or the level left; procedure, shortened: as §1
OVCAR-5 = assay: Growth inhibition of human OVCAR5 cells
A498 = assay: Growth inhibition of human A498 cells assessed tumor cell growth at 10^-5 M; parameters: scale not given: the % may be the effect or the level left; procedure, shortened: as §1
SK-MEL-5 [18] = assay: Growth inhibition of human SK-MEL-5 cells
HOP-92 = assay: Growth inhibition of human HOP92 cells assessed tumor cell growth at 10^-5 M; parameters: scale not given: the % may be the effect or the level left; procedure, shortened: as §1
HOP-62 = assay: Growth inhibition of human HOP62 cells
K562 = assay: Growth inhibition of human K562 cells assessed tumor cell growth at 10^-5 M; parameters: scale not given: the % may be the effect or the level left; procedure, shortened: as §1
OVCAR-8 [19] = assay: Growth inhibition of human OVCAR8 cells
BT-549 = assay: Growth inhibition of human BT549 cells
HCT-15 = assay: Growth inhibition of human HCT15 cells assessed tumor cell growth at 10^-5 M; parameters: scale not given: the % may be the effect or the level left; procedure, shortened: as §1
[20] = read-out: LC50 (the source's name)

Compound: O=C1Nc2ccccc2/C1=C/c1cn(C(=O)c2c(Cl)cccc2Cl)c2ccccc12
- Activity (NCI/ADR-RES [1]): 57.7%
- GI50 (SN12C [2]): 3.9 µM
- CC50 (SN12C [2]; [20]): 70.7 µM
- Activity (NCI-H460): 71.1%
- GI50 (U-251): 3.4 µM
- CC50 (U-251; [20]): 54.9 µM
- Activity (COLO 205): 41.7%
- Activity (T47D): 47.7%
- GI50 (M14 [3]): 2.3 µM
- CC50 (M14 [3]; [20]): 33.8 µM
- Activity (786-0): 57%
- Activity (A549): 36.7%
- GI50 (HCC 2998): 6 µM
- CC50 (HCC 2998; [20]): 52.4 µM
- Activity (SW-620): 45.4%
- Activity (NCI-H522): 55.3%
- Activity (UO-31): 50.7%
- GI50 (KM12): 1.8 µM
- CC50 (KM12; [20]): 8.9 µM
- Activity (MDA-MB-231): 55%
- Activity (EKVX [4]): 81.4%
- Activity (ACHN [5]): 43.6%
- Activity (UACC-62): 36.7%
- GI50 (LOX IMVI): 1.6 µM
- CC50 (LOX IMVI; [20]): 6.6 µM
- Activity (OVCAR-3): 43%
- Activity (NCI-H23): 56.9%
- Activity (OVCAR-8 [6]): 52.3%
- Activity (SN12C [7]): 56%
- GI50 (SF-295): 2.2 µM
- CC50 (SF-295; [20]): 66.1 µM
- GI50 (ACHN [8]): 3.1 µM
- CC50 (ACHN [8]; [20]): > 100 µM
- Activity (SK-MEL-2): 39.9%
- GI50 (SK-OV-3): 8.3 µM
- CC50 (SK-OV-3; [20]): > 100 µM
- GI50 (TK-10): 10.4 µM
- CC50 (TK-10; [20]): > 100 µM
- GI50 (PC-3): 2.4 µM
- CC50 (PC-3; [20]): > 100 µM
- Activity [9]: 64.6%
- GI50 (MDA-MB-468): 4.4 µM
- CC50 (MDA-MB-468; [20]): 69.1 µM
- GI50 (SR): 2.2 µM
- CC50 (SR; [20]): > 100 µM
- GI50 (NCI-H322M [10]): 2.9 µM
- CC50 (NCI-H322M [10]; [20]): > 100 µM
- GI50 (HCT-116 [11]): 1.6 µM
- CC50 (HCT-116 [11]; [20]): 6.9 µM
- GI50 (NCI/ADR-RES [12]): 3.4 µM
- CC50 (NCI/ADR-RES [12]; [20]): > 100 µM
- Activity (SK-MEL-5 [13]): 63%
- GI50 (EKVX [14]): 2.8 µM
- CC50 (EKVX [14]; [20]): > 100 µM
- GI50 (CCRF-CEM): 0.34 µM
- CC50 (CCRF-CEM; [20]): > 100 µM
- Activity (OVCAR-4): 50.3%
- Activity (NCI-H322M [15]): 90.3%
- Activity (NCI-H226): 48.1%
- Activity (HCT-116 [16]): 26%
- Activity (M14 [17]): 66.2%
- GI50 (OVCAR-5): 8.9 µM
- CC50 (OVCAR-5; [20]): > 100 µM
- Activity (A498): 52.5%
- GI50 (SK-MEL-5 [18]): 7.6 µM
- CC50 (SK-MEL-5 [18]; [20]): 45.7 µM
- Activity (HOP-92): 49%
- GI50 (HOP-62): 12.8 µM
- CC50 (HOP-62; [20]): > 100 µM
- Activity (K562): 45.6%
- GI50 (OVCAR-8 [19]): 4.1 µM
- CC50 (OVCAR-8 [19]; [20]): > 100 µM
- GI50 (BT-549): 2.4 µM
- CC50 (BT-549; [20]): 37.1 µM
- Activity (HCT-15): 30.9%
